# Screens from PubChem.
# Shown are actives, neighbours in structure and some others; about 9.2% of the full set was active somewhere.
# Lung fibro prol: blocks proliferation of human lung fibroblasts; LL 47 human lung fibroblast viability, ATP luminescence; stronger effect = lower value; viability, % at 10 µM; hit rate 1.1% among 85,000; AID 719;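 active means viability at or below 50% in the single dose screen; inactive means viability above 50%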;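 further: compound exposure lasted 72 h before the ATP readout; 100% = median luminescence of untreated cell-only wells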
#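 Times – overnight cell rest, 72 h compound treatment at 37 °C · Test system – human lung fibroblast line LL 47, low passage · Amount – 1,150 cells in each well · Controls – cell-only wells, no compound · Doses – 0.1% DMSO in all compound wells · Measured by – CellTiter-Glo luminescence · Buffer or medium – IMEM plus 15% FBS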
# ERa SRC1 pot: ER-alpha (human) coactivator binding potentiation; TR-FRET ERalpha-LBD/SRC-Cy5 coactivator binding, 2 h; 100 = basal binding, no effect; coactivator binding (% of control), % at 25.6 µM; hit rate 1.3% among 86,000; AID 639; in the data active means activity above about 200%;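 further: binding measured in presence of low estradiol as agonist stimulus; 0% = peptide alone without receptor and 100% = receptor with peptide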
# Target sequence (P03372 whole entry, looked up, the tested form may be a part): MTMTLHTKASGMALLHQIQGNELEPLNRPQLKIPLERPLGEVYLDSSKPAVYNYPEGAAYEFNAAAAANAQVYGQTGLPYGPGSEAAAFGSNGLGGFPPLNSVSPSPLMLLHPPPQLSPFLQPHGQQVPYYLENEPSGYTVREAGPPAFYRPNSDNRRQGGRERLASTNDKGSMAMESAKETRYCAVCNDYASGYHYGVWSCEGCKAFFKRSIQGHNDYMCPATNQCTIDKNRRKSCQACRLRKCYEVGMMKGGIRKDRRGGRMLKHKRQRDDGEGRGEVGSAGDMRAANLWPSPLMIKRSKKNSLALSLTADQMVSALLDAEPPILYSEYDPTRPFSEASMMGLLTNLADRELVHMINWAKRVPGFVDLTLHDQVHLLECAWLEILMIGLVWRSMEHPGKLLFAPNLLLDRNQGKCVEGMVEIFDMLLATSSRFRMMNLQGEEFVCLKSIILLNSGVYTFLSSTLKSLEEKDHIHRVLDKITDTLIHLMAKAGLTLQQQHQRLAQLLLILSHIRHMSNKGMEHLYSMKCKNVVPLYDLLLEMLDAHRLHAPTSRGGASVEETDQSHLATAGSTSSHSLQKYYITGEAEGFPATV
# H69AR growth 86K: blocks growth of human H69AR lung tumor cells; viability, % at 10 µM; AID 598; hit rate 6% among 85,000; H69AR lung tumor viability, ATP luminescence, 72 h; stronger effect = lower value;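 active means viability at or below 40%; inactive means viability above 40%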;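 further: multidrug resistant small cell line overexpressing MRP-1 efflux transporter; 100% = mean luminescence of untreated control wells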
# HUVEC inhibit: inhibitors of human endothelial cell proliferation | hit rate 1.1% among 86,000 | HUVEC proliferation, CellTiter-Glo luminescence, 72 h; stronger effect = lower value | viability, % at 10 µM (by protocol);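 active means viability at or below 30%; inactive means viability above 30%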;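 further: 100% = median luminescence of DMSO-only cell control wells on each plate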
# ERb coact inh: ER-beta (human) coactivator binding inhibition; AID 633; hit rate 1.3% among 86,000; inhibition, % at 25.6 µM; Q92731; TR-FRET ER-beta LBD / SRC1-Cy5 peptide binding; receptor agonist-loaded with 1 µM estradiol;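 active means compounds whose percent inhibition of the receptor-coactivator binding signal exceeds about 50% in the single-dose screen, limit read from the data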;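 further: 0% = receptor plus peptide wells without compound and 100% = peptide-only wells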
# ERa SRC1 inh: blocks coactivator binding to human estrogen receptor alpha. P03372. TR-FRET ER-alpha LBD / SRC-1 peptide, estradiol-bound. inhibition, % at 25.6 µM. hit rate 1.7% among 86,000; in the data active means inhibition above about 50%;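 further: 0% = receptor plus peptide control and 100% = peptide only without receptor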
# Starred values were filed as active, the others as inactive; . = no result shown; [ ] = another dose, or the depositor's remark.
SMILES,Lung fibro prol,ERa SRC1 pot,H69AR growth 86K,HUVEC inhibit,ERb coact inh,ERa SRC1 inh
CC(C)(Oc1ccc(-c2ccco2)cc1)C(=O)O,101.3,99.1,88.4,93.8,4.3,0.7
O=C(COC(=O)c1cc[n+]([O-])cc1)NCC12CC3CC(CC(C3)C1)C2,102.0,156.3,95.8,104.9,-6.0,-2.1
Cc1ccc(-n2nc(C)c3c(-c4cccs4)c(C#N)c(N)nc32)cc1,83.0,210.2*[fluorescence artefact?],58.3,77.9,18.9,9.7
CCOC(=O)c1sc(NC(=O)CSc2nnnn2-c2ccc(C)c(C)c2)nc1C,96.6,102.0,81.5,18.4*,33.2,48.7
COc1ccc(-c2c(C)nn3c(N4CCC(C(=O)NCCN(C)C)CC4)cc(C)nc23)cc1OC,83.4,113.9,30.0*,72.4,-6.6,-58.8
Cc1cccc(NC(=S)NC(=O)/C=C/c2ccco2)n1,89.7,76.5,32.8*,82.3,12.8,2.4
COc1ccc(-c2nnc(CSc3nc4ccccc4c(=O)n3CC3CCCO3)o2)cc1OC (configuration not stated),94.9,101.0,53.9,86.5,12.6,3.2
CCCn1c(SCC(=O)Nc2sc(C)c(C)c2C(=O)OCC)nc2c1c(=O)n(C)c(=O)n2C,93.6,88.1,65.5,90.3,19.1,5.3
Nc1c(C(=O)OCC2CCCO2)c2nc3ccccc3nc2n1C1CCCC1 (configuration not stated),70.5,78.2,14.6*,53.7,12.0,15.9
Clc1ccc(COn2nnc3ccccc32)c(Cl)c1,85.9,91.8,86.9,88.5,-9.5,-6.8
COc1ccc(-c2nnc(-c3cc4c(ccc5ccccc54)oc3=O)o2)cc1,99.1,120.0,90.4,79.3,20.3,51.6*
CCOC(=O)N1CCN(C(=O)c2cnn3c(C(F)F)cc(-c4ccc(C)cc4)nc23)CC1,89.8,102.4,68.1,99.2,-4.2,-4.2
COc1cccc(-c2nc(CS(=O)(=O)CC(=O)Nc3cc(C)ccc3C)c(C)o2)c1,103.4,213.8*[fluorescence artefact?],20.1*,94.7,12.4,16.3
Cc1ccc(-c2nnc(SCC(=O)N3CC(C)CC(C)C3)o2)cc1C (configuration not stated),104.5,91.6,84.6,102.7,-9.5,3.4
CCOc1nc(C)ccc1-c1noc(-c2ccncc2)n1,99.0,232.7*[fluorescence artefact?],95.3,115.7,-1.7,-6.0
CN=C1S/C(=C\c2cccn2-c2cccc(Br)c2)C(=O)N1C,94.0,146.2,81.7,85.7,2.8,10.1
Cc1nc(SCC(=O)NCCc2ccccc2)c2oc3ccccc3c2n1,101.4,264.1*[fluorescence artefact?],92.6,93.5,6.8,26.0
CCC(C)(C(=O)NC1CCCCC1)N(C(=O)C1CCC(=O)N1)c1ccc(C)cc1 (configuration not stated),100.9,98.5,96.4,96.7,7.0,3.2
Cc1cccc(-n2c(SCC(=O)N3CCCC3)nc3n[nH]c(C)c3c2=N)c1,96.7,107.5,71.6,97.3,3.0,-3.4
CCOC(=O)c1c(C)oc2c1c1c(c3ccccc32)OCN(Cc2cccnc2)C1,85.2,138.6,11.7*,75.9,38.5,34.3
Cc1cc(C(=O)CSc2nc3ccccc3n2CCC#N)c(C)n1Cc1cccs1,79.7,273.1*,16.5*,71.0,19.8,6.8
Cc1ccc2cc(C#N)c(N3CCCN(S(=O)(=O)c4ccccc4)CC3)nc2c1,98.6,349.6*[fluorescence artefact?],94.7,98.0,26.8,31.7
Cc1cc(N2CCN(C)CC2)nc2ccc(NC(=O)c3ccc(Br)o3)cc12,43.4*,99.9,4.2*,8.2*,12.1,9.4
COc1ccccc1NC(=O)C1CCCN(c2nc(C)cc(C)n2)C1 (configuration not stated),101.7,123.8,89.6,98.0,-4.5,-4.3
Cc1cccc(OCC(=O)Nc2nonc2NC(=O)COc2cccc(C)c2)c1,97.1,143.6,99.3,98.4,52.1*[fluorescence artefact?],71.9*[fluorescence artefact?]
SMILES,Lung fibro prol,ERa SRC1 pot,H69AR growth 86K,HUVEC inhibit,ERb coact inh,ERa SRC1 inh
COC(=O)C1=C(C)N2C(=O)CSC2=NC1c1ccc2c(c1)OCO2 (configuration not stated),102.1,132.7,93.0,96.5,-0.5,1.7
O=C(CCn1ccc2ccccc21)Nc1ccc(N2CCOCC2)cc1,96.3,103.7,97.2,102.1,6.7,-0.8
CCOC(=O)c1ccc(S(=O)(=O)NC2CCCCCCC2)n1C,91.8,116.5,90.5,104.3,-10.3,-8.2
CCOc1nc(-c2ccc(OC)cc2)ccc1-c1noc(-c2ccncc2)n1,93.6,138.4,.,92.9,37.6,76.2*
COc1ccccc1NC(=O)c1sc2nc(-c3ccco3)ccc2c1N,105.5,16.6,84.2,91.3,46.5,45.0
Cc1cc(NC(=O)CSc2ccc(-c3nc4cc(C)c(C)cc4[nH]3)cn2)no1,52.4,242.8*[fluorescence artefact?],64.5,50.5,15.3,29.0
COc1ccc(CCNC(=O)c2cc3ccccn3n2)c(OC)c1OC,96.3,94.5,81.2,95.1,1.1,-1.3
c1ccc(-c2nc(NCCCn3ccnc3)c3oc4ccccc4c3n2)cc1,88.2,100.0,17.9*,54.1,-4.2,-3.5
Cc1ccc2c(CC(=O)O)coc2c1C,99.6,122.0,92.2,100.2,-1.0,-11.4
CCc1ccccc1N(C(=O)CCC(=O)Nc1cc(C)on1)C(C(=O)NC1CCCC1)c1ccco1 (configuration not stated),87.0,108.0,76.1,108.9,-8.4,-3.9
CC(C)(C)CC(=O)Nc1ccc(Nc2ccccc2)cc1,96.0,97.3,74.3,87.3,14.4,-1.9
CCOc1ccc(NC(=O)CNC(=O)c2cn(-c3ccccc3OC)c(=O)c3ccccc23)cc1,111.8,69.6,104.0,98.4,2.9,1.5
O=C(c1ccccc1)N1CCC(c2nc3c(nnn3Cc3ccco3)c(=O)[nH]2)CC1,100.2,97.2,86.2,103.7,-1.6,-5.1
O=C(Nc1nccs1)c1ccc(Cl)s1,93.3,94.9,95.1,104.8,-7.2,6.1
N#CC1=C(N)NC(SCc2ccc(Cl)cc2)=C(C#N)C12CCCCC2,85.1,82.9,13.1*,44.5,-2.8,0.5
CSCCC1NC(=O)NC1=O (configuration not stated),102.8,93.8,88.4,95.9,-2.9,62.5*
c1ccc2c(c1)oc1c(NCCN3CCOCC3)ncnc12,102.3,102.0,93.1,95.9,0.8,-7.1
CSc1cccc(NC(=O)C2CCN(S(=O)(=O)c3ccc(F)cc3)CC2)c1,108.3,99.5,97.0,89.6,0.3,-4.3
